Test results from paper PMC12429009 (The FASEB Journal, 2025).
“Also recorded” adds a separate entry of the source. Where no end group is shown, it is not given here. The star is where a group is joined. 5FAM = O=C1OC2(c3ccc(O)cc3Oc3cc(O)ccc32)c2ccc(C(=O)*)cc21

Experiments:
14‐3‐3ζ R55A [1] = biological target: T1, 14‐3‐3ζ R55A (Homo sapiens, UniProt P63104, R55A); test: ExoS peptide binding to R55A by surface plasmon resonance, effect of ATPγS; settings: SPR; 10 μM to 1 mM ATPγS with 10 μM peptide; HBS‐P pH 7.4; qualitative
T1 sequence (P63104 1-245 R55A): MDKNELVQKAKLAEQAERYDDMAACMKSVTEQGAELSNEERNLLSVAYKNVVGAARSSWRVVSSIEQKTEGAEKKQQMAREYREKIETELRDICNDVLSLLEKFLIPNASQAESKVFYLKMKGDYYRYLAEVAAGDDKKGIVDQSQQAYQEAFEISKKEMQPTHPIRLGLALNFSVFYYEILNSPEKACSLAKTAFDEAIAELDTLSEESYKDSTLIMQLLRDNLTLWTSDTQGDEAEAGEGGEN
Method in brief: (§1)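 Mutant 14‑3‑3ζ amine‑coupled to a CM5 chip at 4000 RU. ATPγS from 10 μM to 1 mM, together with 10 μM peptide, injected in HBS‑P (10 mM Na‑HEPES pH 7.4, 150 mM NaCl, 0.005% Tween‑20). RU changes on association and dissociation tracked; sensorgrams fitted to a 1:1 binding model.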

14‐3‐3ζ WT [2] = biological target: T2, 14‐3‐3ζ WT (Homo sapiens, UniProt P63104); test: Peptide binding to 14‐3‐3ζ WT by surface plasmon resonance, effect of ATPγS; settings: SPR, HBS‐P pH 7.4
T2 sequence (P63104 1-245): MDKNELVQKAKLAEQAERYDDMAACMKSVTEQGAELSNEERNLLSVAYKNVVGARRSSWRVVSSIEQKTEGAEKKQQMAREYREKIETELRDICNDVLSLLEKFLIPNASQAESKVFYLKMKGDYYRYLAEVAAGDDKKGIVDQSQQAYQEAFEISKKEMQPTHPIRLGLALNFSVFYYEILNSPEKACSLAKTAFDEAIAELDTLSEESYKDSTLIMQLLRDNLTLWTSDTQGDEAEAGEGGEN
Method in brief: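 Amine coupling of recombinant 14‐3‐3ζ WT onto a CM5 chip to 4000 RU. Analyte 10 μM peptide with 10 μM to 1 mM ATPγS in HBS‐P (10 mM Na‐HEPES pH 7.4, 150 mM NaCl, 0.005% v/v Tween‐20). RU change during association and dissociation recorded. Sensorgrams fitted to a 1:1 binding model; relative response compared across ATPγS concentrations.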

14‐3‐3ζ WT [3] = biological target: T2, 14‐3‐3ζ WT; test: LiP‐MS; assay type: binding; settings: 500 μM ATPγS
14‐3‐3ζ Y82A [4] = biological target: T3, 14‐3‐3ζ Y82A (Homo sapiens, UniProt P63104, Y82A); test: ExoS peptide binding to Y82A by surface plasmon resonance, effect of ATPγS; settings: SPR; 10 μM to 1 mM ATPγS with 10 μM peptide; HBS‐P pH 7.4; qualitative
T3 sequence (P63104 1-245 Y82A): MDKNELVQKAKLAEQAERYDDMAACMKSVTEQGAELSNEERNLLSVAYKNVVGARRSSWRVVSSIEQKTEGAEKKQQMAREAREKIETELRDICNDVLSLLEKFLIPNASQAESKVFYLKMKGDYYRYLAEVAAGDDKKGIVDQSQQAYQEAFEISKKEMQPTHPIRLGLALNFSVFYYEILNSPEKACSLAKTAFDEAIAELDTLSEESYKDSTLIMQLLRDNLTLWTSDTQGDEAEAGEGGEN
Method in brief: as §1

14‐3‐3ζ WT [5] = biological target: T2, 14‐3‐3ζ WT; assay type: binding; settings: FP, 25°C, 30 min; for effect on binding of mode 1 or mode 2 peptides to 14‐3‐3ζ: 1 mM ATP or ATPγS, peptide 62.5 nM, protein 8 to 0.0625 μM
Method in brief: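 Untagged recombinant 14‐3‐3ζ WT apoprotein (His‐tagged, expressed in E. coli BL21 DE3, Ni‐NTA then size exclusion, TEV‐cleaved) in 50 mM Na‐HEPES pH 8.0, 150 mM NaCl, 10% glycerol. N‐terminal FAM peptides fixed at 62.5 nM, protein titrated 8 to 0.0625 μM, ±1 mM ATP or ATPγS in binding buffer. 30 min at 25°C in the dark, then anisotropy read; K_D fitted.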

14‐3‐3ζ WT [6] = biological target: T2, 14‐3‐3ζ WT; assay type: binding; settings: MST
Method in brief: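 Labelled peptide binding by thermophoresis with recombinant, TEV‐cleaved 14‐3‐3ζ WT. Protein from 32 μM serially diluted 2‐fold with 10 μM FAM‐peptide in FP buffer (50 mM Na‐HEPES pH 8.0, 150 mM NaCl, 10% glycerol), at varied ATP concentrations. Fluorescence counts and power set per manufacturer. Standard glass capillaries; fit in instrument software.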

14‐3‐3ζ R55A [7] = biological target: T1, 14‐3‐3ζ R55A; test: ExoS peptide binding to 14‐3‐3ζ R55A by microscale thermophoresis, effect of ATP; settings: MST; different concentrations of ATP
Method in brief: (§2)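 Purified untagged mutant 14‑3‑3ζ, starting at 32 μM, serially diluted 2‑fold in 10 μM FAM‑labeled peptide, in the FP binding buffer (50 mM Na‑HEPES pH 8.0, 150 mM NaCl, 10% glycerol), with ATP at several concentrations. Fluorescent counts and power set beforehand. Samples read in standard glass capillaries on a Monolith NT.115.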

14‐3‐3ζ Y82A [8] = biological target: T3, 14‐3‐3ζ Y82A; test: ExoS peptide binding to 14‐3‐3ζ Y82A by microscale thermophoresis, effect of ATP; settings: MST; different concentrations of ATP
Method in brief: as §2

14‐3‐3ζ E180A = assay type: binding, human; settings: FP; 1 mM ATP; 5FAM‐labeled ExoS peptide 62.5 nM, 25°C, 30 min
Method in brief: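 Recombinant human 14‑3‑3ζ mutant, His‑tagged, expressed in E. coli BL21 DE3, purified by Ni‑NTA and size exclusion, tag removed with TEV, buffer‑exchanged into 50 mM Na‑HEPES pH 8.0, 150 mM NaCl, 10% glycerol. N‑terminal FAM‑peptide held at 62.5 nM, protein titrated 8 to 0.0625 μM, 1 mM ATP in binding buffer. 25°C, dark, 30 min; anisotropy change read; K_D fitted.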

[9] = biological target: T4, 14-3-3ζ WT (human), P63104; test: native gel or EMSA; settings: remark: other sources report otherwise
T4 chain: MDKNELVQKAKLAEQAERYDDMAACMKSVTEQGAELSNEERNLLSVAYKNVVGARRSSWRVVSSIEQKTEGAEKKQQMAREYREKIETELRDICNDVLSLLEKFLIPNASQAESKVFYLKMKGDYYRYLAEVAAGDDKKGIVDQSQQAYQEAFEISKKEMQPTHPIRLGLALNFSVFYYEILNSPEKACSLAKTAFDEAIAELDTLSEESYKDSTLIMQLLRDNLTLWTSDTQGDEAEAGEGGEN

14-3-3ζ R55A = biological target: T5, 14-3-3ζ R55A (human, UniProt P63104 1-245, R55A); test: MST
T5 sequence (looked up): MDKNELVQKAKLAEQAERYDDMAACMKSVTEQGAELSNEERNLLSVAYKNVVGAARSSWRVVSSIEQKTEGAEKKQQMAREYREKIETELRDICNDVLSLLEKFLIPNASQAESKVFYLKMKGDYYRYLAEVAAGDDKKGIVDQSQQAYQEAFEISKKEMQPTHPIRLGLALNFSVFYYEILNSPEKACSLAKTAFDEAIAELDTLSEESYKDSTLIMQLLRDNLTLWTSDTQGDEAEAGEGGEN

14-3-3ζ Y82A = biological target: T6, 14-3-3ζ Y82A (human, UniProt P63104 1-245, Y82A); test: MST
T6 sequence (looked up): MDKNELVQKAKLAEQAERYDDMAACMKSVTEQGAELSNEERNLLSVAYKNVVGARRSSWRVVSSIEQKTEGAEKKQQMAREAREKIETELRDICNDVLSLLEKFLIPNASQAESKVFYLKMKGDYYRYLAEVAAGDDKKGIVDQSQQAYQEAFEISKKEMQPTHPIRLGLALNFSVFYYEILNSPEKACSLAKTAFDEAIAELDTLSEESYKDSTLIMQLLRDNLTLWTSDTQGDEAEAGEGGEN

14-3-3ζ WT = biological target: T7, 14-3-3ζ WT (human, UniProt P63104 1-245); test: fluorescence polarisation
T7 sequence (looked up): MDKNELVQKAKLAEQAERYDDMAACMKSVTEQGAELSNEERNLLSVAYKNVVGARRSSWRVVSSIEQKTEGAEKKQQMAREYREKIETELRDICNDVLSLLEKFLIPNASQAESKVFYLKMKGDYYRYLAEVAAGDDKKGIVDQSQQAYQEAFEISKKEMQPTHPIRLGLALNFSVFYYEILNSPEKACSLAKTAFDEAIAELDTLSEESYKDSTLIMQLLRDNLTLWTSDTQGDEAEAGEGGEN

14-3-3ζ E180A = biological target: T8, 14-3-3ζ E180A (human, UniProt P63104 1-245, E180A); test: fluorescence polarisation
T8 sequence (looked up): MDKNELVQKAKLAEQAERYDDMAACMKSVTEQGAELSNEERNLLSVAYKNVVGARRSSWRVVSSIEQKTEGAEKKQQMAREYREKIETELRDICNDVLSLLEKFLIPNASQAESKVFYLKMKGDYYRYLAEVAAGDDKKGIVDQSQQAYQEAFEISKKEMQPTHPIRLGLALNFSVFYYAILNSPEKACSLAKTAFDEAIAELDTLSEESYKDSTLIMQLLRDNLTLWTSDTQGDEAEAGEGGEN

14‐3‐3τ = settings: cited from earlier work

Molecule: Nc1ncnc2c1ncn2[C@@H]1O[C@H](CO[P@](=O)(O)O[P@](=O)(O)O[P@@](=O)(O)S)[C@@H](O)[C@H]1O [ATPγS]
- effect on binding of nonphosphopeptide ExoS to R55A (14‐3‐3ζ R55A [1]): definitive decrease
- effect on binding of nonphosphopeptide ExoS to ζWT (14‐3‐3ζ WT [2]; 10 μM to 1 mM ATPγS with 10 μM peptide, qualitative): definitive decrease; also recorded: concentration‐dependent inhibition
- effect on binding of mode 2 phosphopeptide to 14‐3‐3ζ WT (14‐3‐3ζ WT [2]; 1 mM ATPγS): did not show any effect
- ATP binding site suggested by LiP‐MS (14‐3‐3ζ WT [3]): 81–91 residues which are part of the dimer interface, were exclusively protected by ATPγS
- protection against Proteinase K cleavage (SDS PAGE) (14‐3‐3ζ WT [3]; 25°C, 30 min, Proteinase K 1:100, 1 min at 25°C): protects the protein against proteolytic cleavage
- Log2 fold change of conformotypic peptide, ATPγS bound versus unbound (14‐3‐3ζ WT [3]; peptide YDDMAAC (19–25), C_SEMI, adjusted p 2.49E‐02): −1.0
- Log2 fold change of conformotypic peptide, ATPγS bound versus unbound (14‐3‐3ζ WT [3]; peptide YDDMAACMK (19–27), FULL_TRP, adjusted p 6.47E‐03): 1.8
- effect on binding of nonphosphopeptide ExoS to Y82A (14‐3‐3ζ Y82A [4]): definitive decrease
- effect on binding of mode 1 or mode 2 peptides to 14‐3‐3ζ (14‐3‐3ζ WT [5]): no effect

Molecule: Nc1ncnc2c1ncn2[C@@H]1O[C@H](COP(=O)(O)OP(=O)(O)OP(=O)(O)O)[C@@H](O)[C@H]1O [ATP]
- ATP binding site suggested by LiP‐MS (14‐3‐3ζ WT [3]): there is a second ATP binding site at the dimer interface
- type of inhibition of ExoS peptide binding (14‐3‐3ζ WT [6]; 14‐3‐3ζ WT, ATP at the dimer interface): as a non‐competitive inhibitor by binding to the dimer interface
- effect on binding of phosphopeptide to ζWT (14‐3‐3ζ WT [6]; FAM‐labeled peptide): did not show any effect
- effect on binding of ExoS peptide to ζWT (14‐3‐3ζ WT [6]; different concentrations of ATP): the binding of nonphosphorylated ExoS peptide decreased in the presence of ATP; also recorded: concentration‐dependent inhibition
- effect on binding of mode 1 or mode 2 peptides to 14‐3‐3ζ (14‐3‐3ζ WT [5]): no effect
- effect on binding of ExoS peptide to 14‐3‐3ζ WT (14‐3‐3ζ WT [5]; 1 mM ATP, 5FAM‐labeled ExoS peptide 62.5 nM): marginally but reproducibly decreased
- effect on binding of ExoS peptide to R55A (14‐3‐3ζ R55A [7]): did not affect the binding
- effect on binding of ExoS peptide to Y82A (14‐3‐3ζ Y82A [8]): did not affect the binding
- effect on binding of ExoS peptide to E180A mutant (14‐3‐3ζ E180A): marginally but reproducibly decreased

B1: 14-3-3ζ WT, P63104 1-245 (natural protein)
chain: MDKNELVQKAKLAEQAERYDDMAACMKSVTEQGAELSNEERNLLSVAYKNVVGARRSSWRVVSSIEQKTEGAEKKQQMAREYREKIETELRDICNDVLSLLEKFLIPNASQAESKVFYLKMKGDYYRYLAEVAAGDDKKGIVDQSQQAYQEAFEISKKEMQPTHPIRLGLALNFSVFYYEILNSPEKACSLAKTAFDEAIAELDTLSEESYKDSTLIMQLLRDNLTLWTSDTQGDEAEAGEGGEN
- stoichiometry N [9]: 2

B2: FAM-labeled nonphosphorylated ExoS peptide (5FAM-QGLLDALDLAS) (peptide)
peptide: 5FAM-QGLLDALDLAS
- binding result (14-3-3ζ R55A): binds
- binding result (14-3-3ζ Y82A): binds
- binding result (14-3-3ζ WT): binds
- binding result (14-3-3ζ E180A): binds

B3: 14‐3‐3τ: 14‐3‐3 tau paralog (protein, UniProt P27348 1-245, looked up)
14-3-3 protein theta: MEKTELIQKAKLAEQAERYDDMATCMKAVTEQGAELSNEERNLLSVAYKNVVGGRRSAWRVISSIEQKTDTSDKKLQLIKDYREKVESELRSICTTVLELLDKYLIANATNPESKVFYLKMKGDYFRYLAEVACGDDRKQTIDNSQGAYQEAFDISKKEMQPTHPIRLGLALNFSVFYYEILNNPELACTLAKTAFDEAIAELDTLNEDSYKDSTLIMQLLRDNLTLWTSDSAGEECDAAEGAEN
- ATP/ADP exchange activity (14‐3‐3τ): has an ATP/ADP exchange activity
